According to ChEMBL document CHEMBL4393712, “Discovery of chalcone-modified estradiol analogs as antitumour agents that Inhibit tumour angiogenesis and epithelial to mesenchymal transition” (Eur J Med Chem, 2019):
The source made the active and inactive calls. No cut-off for these calls is given here.

Assays:
[1] = tested on: PC-3; experiment: Cytotoxicity against human PC3 cells assessed as reduction in cell viability measured after 48 to 72 hrs by MTT assay; format: cell-based
Procedure, shortened: (§1)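 Cells seeded at 3 × 10^3 per well in 96-well plates, incubated overnight, then given fresh medium with a range of drug concentrations for 48 h or 72 h. MTT added (final 500 µg/mL) for 4 h, formazan dissolved in DMSO, absorbance at 570 nm; IC50 derived. Mean ± SD of 3 independent tests.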

[2] = Hepatotoxicity in nude mouse xenografted with human MCF7 cells assessed as increase in serum aspartate transaminase level at 45 mg/kg/day, ip administered for 21 days by automatic biochemical analyzer; format: toxicity, organism-based; conditions: in vivo, 504 h
[3] = tested on: B16; experiment: Antitumour activity against mouse B16 cells assessed as cell growth inhibition measured after 72 hrs by SRB assay; format: functional, cell-based; conditions: B16, 72 h
Procedure, shortened: (§2)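 Exponentially growing cells trypsinized, seeded at 5 × 10^4 cells/mL in 96-well plates, cultured overnight, then exposed to compounds for 72 h. Cells fixed with 10% TCA 1 h, stained with SRB 15 min, dye dissolved in Tris-HCl, absorbance read; 50% growth-inhibitory concentration calculated.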

[4] = Hepatotoxicity in nude mouse xenografted with human MCF7 cells assessed as increase in serum alanine transaminase level at 45 mg/kg/day, ip administered for 21 days by biochemical automatic analyzer; format: toxicity, organism-based; conditions: in vivo, 504 h
[5] = Toxicity in nude mouse xenografted with human MCF7 cells assessed as decrease in body weight at 45 mg/kg/day, ip administered for 21 days; format: organism-based; conditions: in vivo, 504 h
Procedure, shortened: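 Nude mice (male/female, 4–6 weeks) injected subcutaneously in right forelimb with 5 × 10^7 MCF-7 cells in 200 µL saline; at mean tumour 100 mm3 randomized (n = 5/group): saline 0.2 mL/day, 22.5 or 45 mg/kg/day ip for 21 days. Body weight and tumour volume (length × width²/2) every other day; tumours weighed at day 21.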

[6] = tested on: SMMC-7721; experiment: Antitumour activity against human SMMC7721 cells assessed as cell growth inhibition measured after 72 hrs by SRB assay; format: functional, cell-based; conditions: SMMC-7721, 72 h; procedure, shortened: as §2
[7] = tested on: HUVEC; experiment: Cytotoxicity against HUVEC assessed as reduction in cell viability measured after 48 to 72 hrs by MTT assay; format: cell-based; conditions: human; procedure, shortened: as §1
[8] = tested on: SK-N-SH; experiment: Antitumour activity against human SK-N-SH cells assessed as cell growth inhibition measured after 72 hrs by SRB assay; format: functional, cell-based; procedure, shortened: as §2
[9] = tested on: MGC-803; experiment: Antitumour activity against human MGC803 cells assessed as cell growth inhibition measured after 72 hrs by SRB assay; format: functional, cell-based; conditions: MGC-803, 72 h; procedure, shortened: as §2
[10] = tested on: MGC-803; experiment: Cytotoxicity against human MGC803 cells assessed as reduction in cell viability measured after 48 to 72 hrs by MTT assay; format: cell-based; procedure, shortened: as §1
[11] = Toxicity in nude mouse xenografted with human MCF7 cells assessed as liver edema at 45 mg/kg/day, ip administered for 21 days by HE staining analysis; format: organism-based; conditions: in vivo, 504 h
[12] = tested on: ECa-109 cell line; experiment: Antitumour activity against human EC109 cells assessed as cell growth inhibition measured after 72 hrs by SRB assay; format: functional, cell-based; conditions: ECa-109, 72 h; procedure, shortened: as §2
[13] = Hepatotoxicity in nude mouse xenografted with human MCF7 cells assessed as increase in serum alkaline phosphatase level at 45 mg/kg/day, ip administered for 21 days by biochemical automatic analyzer; format: toxicity, organism-based; conditions: in vivo, 504 h
[14] = tested on: Chorioallantoic membrane; experiment: Antiangiogenic activity in chicken chorioallantoic membrane assessed as reduction in neovascularization at 50 ug/ml measured after 72 hrs by CAM assay; format: functional; conditions: Gallus gallus
Procedure, shortened: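 Fertilized chicken eggs incubated 6 days at 37 °C; shell windowed and CAM treated (compounds and controls at […] as printed; saline vehicle control). Eggs re-incubated humidified; membranes fixed and harvested after 72 h. Angiogenesis scored by counting blood vessels and imaging neovascular zones; ten eggs per group.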

[15] = tested on: A549; experiment: Antitumour activity against human A549 cells assessed as cell growth inhibition measured after 72 hrs by SRB assay; format: functional, cell-based; conditions: A549, 72 h; procedure, shortened: as §2
[16] = tested on: GES1; experiment: Cytotoxicity against human GES-1 cells assessed as reduction in cell viability measured after 48 to 72 hrs by MTT assay; format: cell-based; procedure, shortened: as §1
[17] = tested on: HeLa; experiment: Antiproliferative activity against human HeLa cells measured after 72 hrs by MTT assay; format: functional, cell-based
[18] = Solubility of the compound in water; format: physicochemical; conditions: buffer
[19] = tested on: HEK293; experiment: Cytotoxicity against human HEK293 cells measured after 48 to 72 hrs by MTT assay; format: cell-based; procedure, shortened: as §1
[20] = tested on: HCT-116; experiment: Antiproliferative activity against human HCT116 cells measured after 48 hrs by SRB assay; format: functional; conditions: HCT-116, 48 h
[21] = tested on: NCI-H460; experiment: Antiproliferative activity against human NCI-H460 cells measured after 48 hrs by SRB assay; format: functional; conditions: NCI-H460, 48 h
[22] = tested on: U-251; experiment: Antiproliferative activity against human U251 cells measured after 48 hrs by SRB assay; format: functional; conditions: U-251, 48 h
[23] = tested on: MDA-MB-435; experiment: Antiproliferative activity against human MDA-MB-435 cells measured after 48 hrs by SRB assay; format: functional; conditions: MDA-MB-435, 48 h
[24] = tested on: MDA-MB-231; experiment: Antiproliferative activity against human MDA-MB-231 cells measured after 72 hrs by MTT assay; format: functional, cell-based; conditions: MDA-MB-231, 72 h
[25] = tested on: MCF7; experiment: Antiproliferative activity against human MCF7 cells measured after 72 hrs by MTT assay; format: functional, cell-based; conditions: MCF7, 72 h
[26] = tested on: K562; experiment: Anticancer activity against human K562 cells measured after 48 hrs by SRB assay; format: functional; conditions: K562, 48 h
[27] = tested on: RPMI-8226; experiment: Anticancer activity against human RPMI8226 cells measured after 48 hrs by SRB assay; format: functional; conditions: RPMI-8226, 48 h
[28] = tested on: CCRF-CEM; experiment: Anticancer activity against human CCRF-CEM cells measured after 48 hrs by SRB assay; format: functional
[29] = tested on: SR; experiment: Anticancer activity against human SR cells measured after 48 hrs by SRB assay; format: functional

Structure (SMILES)	IC50 [3] [µM]	IC50 [6] [µM]	IC50 [8] [µM]	IC50 [9] [µM]	IC50 [12] [µM]	inhibition [14]	IC50 [15] [µM]	solubility [18]	IC50 [19] [µM]	also measured
COc1cc2c(cc1O)CC[C@@H]1[C@@H]2CC[C@]2(C)[C@@H](O)CC[C@@H]12 [2-METHOXYESTRADIOL]	3.4	8.4	1.6	4	4.1	Active	1.1	–	–	Activity [1]: Toxic; Activity [2]: Toxic; Activity [4]: Toxic; Activity [5]: Toxic; Activity [7]: Toxic; Activity [10]: Toxic; Activity [11]: Toxic; Activity [13]: Toxic; Activity [16]: Toxic
C[C@]12CC[C@@H]3c4ccc(O)cc4CC[C@H]3[C@@H]1C/C(=N\O)C2=O	–	–	–	–	–	–	–	–	–	IC50 [17]: 4.41 µM
COc1cccc(/C=C/C(=O)c2cc3c(cc2O)CC[C@@H]2[C@@H]3CC[C@]3(C)[C@@H](O)CC[C@@H]23)c1	8.9	26.1	4.5	4	5.6	Active	5.5	Soluble	13.1	–
COc1cc2c(cc1O)CC[C@@H]1[C@@H]2CC[C@]2(C)C(=O)/C(=C/c3ccc(Br)cc3)C[C@@H]12	2.6	0.1	42	14.1	17.6	Active	39.4	Soluble	48.9	–
COc1cc2c(cc1O)CC[C@@H]1[C@@H]2CC[C@]2(C)C(=O)/C(=C/c3cccc(Cl)c3)C[C@@H]12	10.1	16.9	21	12.3	24.3	Active	22.6	Soluble	77.1	–
COc1cc2c(cc1O)CC[C@@H]1[C@@H]2CC[C@]2(C)C(=O)/C(=C/c3ccc(F)cc3)C[C@@H]12	16.8	8.2	27	13.5	19.9	Active	25.3	Soluble	87.8	–
C[C@]12CC[C@@H]3c4cc(C(=O)/C=C/c5ccc(OCc6ccccc6)cc5)c(O)cc4CC[C@H]3[C@@H]1CC[C@@H]2O	> 128	> 128	> 128	> 128	> 128	Active	52.6	Soluble	> 100	–
C=C1CC[C@H]2[C@@H]3CCc4cc(O)c(/C=C/C(=O)c5cc(OC)c(OC)c(OC)c5)cc4[C@H]3CC[C@]12C	–	–	–	–	–	–	–	–	–	GI50 [20]: 1.6 µM; GI50 [21]: 2.6 µM; GI50 [22]: 1.4 µM; GI50 [23]: 1.6 µM
C[C@]12CC[C@H]3[C@@H](CCC4=CC(=O)CC[C@@]43C)[C@@H]1CC[C@@H]2C(=O)/C=C/c1ccc(F)cc1	–	–	–	–	–	–	–	–	–	IC50 [24]: 2 µM; IC50 [25]: 2 µM
CN1CCN(C(=O)COc2ccc(/C=C3\C[C@H]4[C@@H]5CC=C6CC(Cl)CC[C@]6(C)[C@H]5CC[C@]4(C)C3=O)cc2)CC1 (some centres not stated)	–	–	–	–	–	–	–	–	–	GI50 [26]: 2.61 µM; GI50 [27]: 6.9 µM; GI50 [28]: 3.94 µM; GI50 [29]: 1.79 µM
